Laboratory results published in PubChem BioAssay.
Records with an inconclusive call do not appear.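 Rule for the calls, unless noted: active = viability increase at or above a cutoff of the median across tested compounds plus 3 SD (cut at about 8.5% in these data, passing the limit was not always enough); inconclusive = some gains above the cutoff, reason not given; inactive = the rest.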

Tests used:
[1] = S. cerevisiae growth inhibition in permissive medium (OD615), pilot counter-assay for S. cerevisiae lifespan shortening project, permissive growth control (AID 705;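 active = growth inhibition above 25% in both replicates, a cutoff set 3 SD above the mean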); conditions: OD615, 24 h, at 10 µM, hits give high values
Procedure, shortened: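 System: Engineered DeaD yeast | Buffer or medium: SC raffinose/galactose permissive medium | Incubation: Cells pre-grown 4 h, then 24 h compound exposure, 30 °C humidified | Measured by: Absorbance (optical density) at 615 nm | Read-out: Reduction in yeast growth (OD615)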

[2] = S. cerevisiae growth inhibition in restrictive medium, OD615, pilot screen, restrictive growth control, yeast lifespan reduction project (AID 706;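 active = growth inhibition above a set limit, 3 SD over mean compound inhibition, in both replicates, cut at about 43% in these data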;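 note: modified DeaD lifespan yeast strain shifted to restrictive glucose medium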); conditions: OD615, 48 h, at 10 µM, hits give high values
Procedure, shortened: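 Material: modified S. cerevisiae; Medium: glucose-based CSMM-D restrictive medium; Compound dosing: one concentration, 10 µM final, 0.25% DMSO; Incubation: 48 h compound exposure at 30 °C; Measured by: OD615.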

[3] = doxorubicin toxicity protection in MRP-1 cells – H69AR cells, CellTiter-Glo, duplicate, MRP-1 activator project, pilot screen (AID 807); conditions: H69AR viability with doxorubicin, CellTiter-Glo luminescence; at 10 µM; hits give high values;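 note: compound pretreatment 18-22 h then 72 h combined with doxorubicin; 0% = doxorubicin alone and 100% = vehicle without doxorubicin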
[4] = viability of HCT116 without oncogenic beta-catenin – human colon tumor cells, pilot screen (AID 823;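 active = cell viability at or below a set limit in both duplicate runs, the limit being the all-compound median minus 4 SD, cut at about 23% in these data, passing the limit was not always enough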;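 note: 0% = wells killed by 20 µM Hyamine and 100% = untreated DMSO cell wells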); conditions: HCT116 beta-catenin knockout viability, CellTiter-Glo, 60 h; at 10 µM; hits give low values
[5] = RAM pathway blockade in budding yeast – dse1pr::URA3 reporter, 5-FOA selection, pilot screen (AID 869;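 active = inhibition over a set limit, the all-compound mean plus 3 SD, in both replicate runs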;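 note: 0% = DMSO wells with no growth and 100% = 10 µM 1-NA-PP1 with full growth; RAM network block rescues cells from 5-FOA so hits raise OD615 growth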); conditions: S. cerevisiae dse1pr::URA3 5-FOA growth, OD615, 2 d; at 10 µM; hits give high values; strain carries analog-sensitive mutant Cbk1 kinase
[6] = RAM signaling pathway blockade in yeast – S. cerevisiae, Pdr1DBD-CYC8 efflux-inhibited sensitized strain, primary screen (AID 1298;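 active = RAM network inhibition above 8.4% in each of two replicates, 3 SD over the compound average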;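 note: 0% = DMSO untreated cells without growth and 100% = 10 µM 1-NA-PP1 full growth; higher means more yeast growth rescued from 5-FOA killing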); conditions: S. cerevisiae cbk1-as DSE1-URA3 strain, 5-FOA growth OD615, 2 d; at 50 µM; hits give high values

Cn1cnnc1SCc1ccc(C(=O)O)cc1
inactive: growth inhibition [1] -5.04% | growth inhibition [2] 7.69% | viability increase [3] -1.36% | viability [4] 98.1% | inhibition [5] 1.06% | RAM network inhibition [6] 1.81%

COc1ccc(Nc2ncnc3c2cnn3Cc2ccccc2)cc1
inactive: growth inhibition [1] -28.7% | growth inhibition [2] 3.04% | viability increase [3] 1.14% | viability [4] 88.9% | inhibition [5] 1% | RAM network inhibition [6] 3.74%

O=C(NCC1COc2ccccc2O1)c1ccc(NC(=O)C2CCCO2)cc1 (centres undefined)
inactive: growth inhibition [1] -15.3% | growth inhibition [2] 3.32% | viability increase [3] 0.86% | viability [4] 99.7% | inhibition [5] 4.43% | RAM network inhibition [6] 8.99%

CSc1nnc(C2CCCN2)n1C (centres undefined)
inactive: growth inhibition [1] -16.9% | growth inhibition [2] -7.04% | viability increase [3] -0.51% | viability [4] 90.9% | inhibition [5] 2.88% | RAM network inhibition [6] -0.16%

CSc1nc2ccc(NC(=O)C3CC(=O)N(Cc4ccco4)C3)cc2s1 (centres undefined)
inactive: growth inhibition [1] 4.86% | growth inhibition [2] -2.38% | viability increase [3] -5.77% | viability [4] 97.4% | inhibition [5] 1.02% | RAM network inhibition [6] 0.88%

N#Cc1c(N)nc2c(c1-c1ccc3c(c1)OCO3)CCCCCC2
inactive: growth inhibition [1] -18% | growth inhibition [2] -4.1% | viability increase [3] -5.55% | viability [4] 84.8% | inhibition [5] 2.68% | RAM network inhibition [6] 6.96%

Cc1c(Cl)cccc1NC(=O)CCN1CCCC(C)C1 (centres undefined)
inactive: growth inhibition [1] -12.9% | growth inhibition [2] 3.83% | viability increase [3] -3.58% | viability [4] 94.7% | inhibition [5] 2.28% | RAM network inhibition [6] 3.43%

O=C(CNC(=O)Cn1ccc2ccccc2c1=O)NCCCN1CCN(c2cccc(Cl)c2)CC1
inactive: growth inhibition [1] -15.3% | growth inhibition [2] -5.33% | viability increase [3] -5.42% | viability [4] 57.3% | inhibition [5] 1.63% | RAM network inhibition [6] 2.03%

CCCCn1c(C(C)NC(=O)c2cccs2)nc2ccccc21 (centres undefined)
inactive: growth inhibition [1] -10.5% | growth inhibition [2] -2.79% | viability increase [3] -3.37% | viability [4] 89% | inhibition [5] 1.42% | RAM network inhibition [6] 3.28%

CCOC(=O)N1CCN(C(=O)CNS(=O)(=O)c2cccs2)CC1
inactive: growth inhibition [1] 7.6% | growth inhibition [2] 1.46% | viability increase [3] -2.69% | viability [4] 93.3% | inhibition [5] 0.785% | RAM network inhibition [6] 2.76%

CCn1cc(C(=O)N2CCN(c3ccccn3)CC2)c2cc(OC)c(OC)cc2c1=O
inactive: growth inhibition [1] -18% | growth inhibition [2] -7.93% | viability increase [3] -4.32% | viability [4] 104% | inhibition [5] 0.495% | RAM network inhibition [6] 6.02%

O=C1CC(c2ccccc2)n2nc(N3C(=O)CCC3=O)nc2N1 (centres undefined)
inactive: growth inhibition [1] -8.97% | growth inhibition [2] 1.75% | viability increase [3] -0.15% | viability [4] 97.9% | inhibition [5] 1.32% | RAM network inhibition [6] 3.53%

CCN1CCN(Cc2nc3c(c(=O)n(C)c(=O)n3C)n2C(C)C(C)=O)CC1 (centres undefined)
inactive: growth inhibition [1] -32.2% | growth inhibition [2] -4.38% | viability increase [3] -1.83% | viability [4] 89.7% | inhibition [5] 1.41% | RAM network inhibition [6] 4.46%

CCCn1cc(S(=O)(=O)CC(=O)Nc2ccc(OCC)cc2)c2ccccc21
inactive: growth inhibition [1] 1.42% | growth inhibition [2] 3.91% | viability increase [3] -4.37% | viability [4] 84.7% | inhibition [5] 1.41% | RAM network inhibition [6] 6.49%
